Measured values published in ChEMBL document CHEMBL2202976, “Structure requirements for anaerobe processing of azo compounds: implications for prodrug design” (Bioorg Med Chem Lett, 2012).

Experiments:
Format in all cases: ADME
[1] = Drug metabolism assessed as Clostridium perfringens azoreductase-mediated reoxidation of hydrazine intermediate to parent azo compound by LCMS analysis
Method in brief: (§1)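 Azo substrate incubated in Clostridium perfringens culture. Samples taken at 0 h and 6 h and analysed by LCMS, resolving parent azo isomer peaks from the hydrazine intermediate peak.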

[2] = Drug metabolism assessed as Clostridium perfringens azoreductase-mediated hydrazine intermediate formation by LCMS analysis; method in brief: as §1
[3] = Prodrug conversion assessed as Clostridium perfringens azoreductase-mediated disproportionation to parent amine by HPLC analysis
[4] = Prodrug conversion assessed as Clostridium perfringens azoreductase-mediated prednisolone formation by HPLC analysis
[5] = Drug metabolism assessed as Clostridium perfringens azoreductase-mediated reduction within 4 hrs by HPLC analysis
[6] = Drug metabolism assessed as Clostridium perfringens azoreductase-mediated reoxidation of hydrazine intermediate to parent azo compound at 6 hrs by LCMS analysis; method in brief: as §1
[7] = Drug metabolism assessed as Clostridium perfringens-mediated hydrazine intermediate formation at 6 hrs by LCMS analysis; method in brief: as §1
azoreductase = test: Drug metabolism assessed as Clostridium perfringens azoreductase-mediated reduction at 6 hrs by HPLC analysis; details: read-out: Drug metabolism
Method in brief: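 Azo substrates incubated with Clostridium perfringens culture and sampled over time to 6 h. Parent loss and product formation followed by reverse-phase HPLC with PDA UV detection, with the azo chromophore absorbing at 300–400 nm.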

[8] = Drug metabolism assessed as Clostridium perfringens azoreductase-mediated dihydroquinolone derivative formation by HPLC analysis

Row | SMILES | Drug metabolism [1] | Drug metabolism [2] | Drug metabolism [3] | Drug metabolism [5] | other results
1 | O=C(O)c1ccc(/N=N/c2ccccc2)cc1 | Active | Active |  |  | 
2 | FC(F)(F)c1ccc(/N=N/c2ccccc2)cc1 | Not Active | Active | Active |  | 
3 | O=C(O)CCc1ccccc1/N=N/c1ccc(C(=O)O)cc1 |  |  |  |  | Drug metabolism [4]: Not Active
4 | O=[N+]([O-])c1ccc(/N=N/c2ccc(O)cc2)cc1 |  |  | Active | Active | 
5 | N#Cc1ccc(/N=N/c2ccccc2)cc1 | Active | Active |  |  | 
6 | CN(C)c1ccc(/N=N/c2ccccc2)cc1 [DIMETHYL YELLOW] |  |  | Active | Active | 
7 | O=C(O)CCc1ccccc1/N=N/c1ccc(C(=O)NCC(=O)O)cc1 |  |  |  |  | Drug metabolism [4]: Not Active
8 | O=C(O)c1cccc(/N=N/c2ccccc2)c1 | Active | Active |  |  | 
9 | C[C@]12C=CC(=O)C=C1CC[C@@H]1[C@@H]2[C@@H](O)C[C@@]2(C)[C@H]1CC[C@]2(O)C(=O)COC(=O)CCc1ccccc1/N=N/c1ccc(C(=O)O)cc1 |  |  |  |  | Drug metabolism [6]: Active; Drug metabolism [7]: Active; metabolised at 6 h (azoreductase): 55%; Drug metabolism [4]: Not Active; Drug metabolism [8]: Not Active
10 | Brc1ccc(/N=N/c2ccccc2)cc1 | Active | Active |  |  | 
11 | CN(C)c1ccc(/N=N/c2ccccc2C(=O)O)cc1 |  |  | Active | Active | 
12 | Oc1ccc(/N=N/c2ccc(Br)cc2)cc1 |  |  | Active | Active | 
13 | O=C(O)c1ccc(/N=N/c2ccc(O)cc2)cc1 |  |  | Active | Active | 
14 | N#Cc1ccc(/N=N/c2ccc(O)cc2)cc1 |  |  | Active | Active | 
